# How the values were obtained:
# [1] = Tmax in CYP2D6-humanized transgenic FVB/N mouse at 10 mg/kg, ip by LC-MS/MS analysis; format: ADME, organism-based; design: dose 10 mg/kg, route intraperitoneal; settings: in vivo
# Outline: (§1)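 Male 8-week FVB/N wild-type or CYP2D6-humanized mice given 5-MeO-DMT oxalate in saline i.p. at 10 µL/g body weight. Serum sampled 0-180 min, N = 4 per time point, processed by acetonitrile protein precipitation with internal standard, quantified by LC-MS/MS. Tmax taken as observed from composite mean serum concentration-time data.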
# Serum [2] = assay: Drug uptake in wild-type FVB/N mouse serum by LC-MS/MS analysis; format: ADME, cell-free; settings: read-out: Drug uptake
# Mus musculus [3] = assay: AUC (0 to infinity) in CYP2D6-humanized transgenic FVB/N mouse at 2 mg/kg, ip by LC-MS/MS analysis; format: ADME, organism-based, Plasma; design: time infinity, dose 2 mg/kg, route intraperitoneal; settings: in vivo
# [4] = Tmax in wild-type FVB/N mouse at 20 mg/kg, ip by LC-MS/MS analysis; format: ADME, organism-based; design: dose 20 mg/kg, route intraperitoneal; settings: in vivo; outline: as §1
# Mus musculus [5] = assay: AUC (0 to infinity) in CYP2D6-humanized transgenic FVB/N mouse at 10 mg/kg, ip by LC-MS/MS analysis; format: ADME, organism-based, Plasma; design: time infinity, dose 10 mg/kg, route intraperitoneal; settings: in vivo
# Mus musculus [6] = assay: AUC (0 to infinity) in wild-type FVB/N mouse at 20 mg/kg, iv by LC-MS/MS analysis; format: ADME, organism-based, Plasma; design: time infinity, dose 20 mg/kg, route intravenous; settings: in vivo
# Brain [7] = assay: Stability in wild-type FVB/N mouse brain at -80 degC; format: ADME
# Outline: (§2)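 Pilot test of 5-MeO-DMT in mouse brain homogenate (ice-cold saline) stored at -80°C over one year, quantified by LC-MS/MS after liquid-liquid extraction.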
# [8] = Toxicity in mouse; format: organism-based; settings: in vivo
# [9] = Bioavailability in wild-type FVB/N mouse at 20 mg/kg, ip by LC-MS/MS analysis; format: ADME, organism-based; settings: in vivo
# Mus musculus [10] = assay: AUC (0 to infinity) in wild-type FVB/N mouse at 2 mg/kg, iv by LC-MS/MS analysis; format: ADME, organism-based, Plasma; design: time infinity, dose 2 mg/kg, route intravenous; settings: in vivo
# [11] = Bioavailability in CYP2D6-humanized transgenic FVB/N mouse at 10 mg/kg, ip by LC-MS/MS analysis; format: ADME, organism-based; settings: in vivo
# [12] = Half life in wild-type FVB/N mouse at 10 mg/kg, iv by LC-MS/MS analysis; format: ADME, organism-based; design: dose 10 mg/kg, route intravenous; settings: in vivo
# [13] = Bioavailability in wild-type FVB/N mouse at 10 mg/kg, ip by LC-MS/MS analysis; format: ADME, organism-based; settings: in vivo
# Brain [14] = assay: Stability in CYP2D6-humanized transgenic FVB/N mouse brain at -80 degC; format: ADME; outline: as §2
# [15] = Ratio of drug level in brain to serum in CYP2D6-humanized transgenic FVB/N mouse at 20 mg/kg, ip by LC-MS/MS analysis; format: ADME, organism-based; design: dose 20 mg/kg, route intraperitoneal
# Outline: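 Mice dosed i.p. with 5-MeO-DMT in saline and killed at 20, 30 or 60 min. Brain homogenized in ice-cold saline and extracted liquid-liquid; serum processed by acetonitrile precipitation. Both quantified by LC-MS/MS (brain range 4.1-3000 nM). Ratio is brain over serum concentration at the same time point.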
# Mus musculus [16] = assay: Dose normalized AUC (0 to infinity) in wild-type FVB/N mouse at 2 mg/kg, iv by LC-MS/MS analysis; format: ADME, organism-based; design: dose 2 mg/kg, route intravenous; settings: in vivo
# [17] = Volume of distribution at steady state in wild-type FVB/N mouse at 2 mg/kg, iv by LC-MS/MS analysis; format: ADME, organism-based; design: dose 2 mg/kg, route intravenous; settings: in vivo, read-out: Vdss
# Outline: (§3)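 Male 8-week FVB/N wild-type or CYP2D6-humanized mice (25-30 g) given 5-MeO-DMT oxalate in saline i.v. at 5 µL/g body weight. Serum collected 0-180 min, N = 3 per time point, proteins precipitated with ice-cold acetonitrile containing internal standard, LC-MS/MS. Noncompartmental analysis of composite mean data; t1/2 = 0.693/terminal slope; Vss = CL×AUMC/AUC, CL = dose/AUC0→∞.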
# Serum [18] = assay: Drug recovery in CYP2D6-humanized transgenic FVB/N mouse serum by LC-MS/MS analysis; format: ADME, cell-free
# Mus musculus [19] = assay: Dose normalized AUC (0 to infinity) in wild-type FVB/N mouse at 2 mg/kg, ip by LC-MS/MS analysis; format: ADME, organism-based; design: dose 2 mg/kg, route intraperitoneal; settings: in vivo
# Mus musculus [20] = assay: Dose normalized AUC (0 to infinity) in wild-type FVB/N mouse at 20 mg/kg, iv by LC-MS/MS analysis; format: ADME, organism-based; design: dose 20 mg/kg, route intravenous; settings: in vivo
# [21] = Half life in wild-type FVB/N mouse at 2 mg/kg, iv by LC-MS/MS analysis; format: ADME, organism-based; design: dose 2 mg/kg, route intravenous; settings: in vivo; outline: as §3
# [22] = Tmax in CYP2D6-humanized transgenic FVB/N mouse at 20 mg/kg, ip by LC-MS/MS analysis; format: ADME, organism-based; design: dose 20 mg/kg, route intraperitoneal; settings: in vivo; outline: as §1
# [23] = Cmax in wild-type FVB/N mouse at 2 mg/kg, ip by LC-MS/MS analysis; format: ADME, organism-based; design: dose 2 mg/kg, route intraperitoneal; settings: in vivo
# [24] = Tmax in CYP2D6-humanized transgenic FVB/N mouse at 2 mg/kg, ip by LC-MS/MS analysis; format: ADME, organism-based; design: dose 2 mg/kg, route intraperitoneal; settings: in vivo; outline: as §1
# Mus musculus [25] = assay: AUC (0 to infinity) in CYP2D6-humanized transgenic FVB/N mouse at 2 mg/kg, iv by LC-MS/MS analysis; format: ADME, organism-based, Plasma; design: time infinity, dose 2 mg/kg, route intravenous; settings: in vivo
# [26] = Cmax in CYP2D6-humanized transgenic FVB/N mouse at 2 mg/kg, ip by LC-MS/MS analysis; format: ADME, organism-based; design: dose 2 mg/kg, route intraperitoneal; settings: in vivo
# [27] = Half life in CYP2D6-humanized transgenic FVB/N mouse at 20 mg/kg, iv by LC-MS/MS analysis; format: ADME, organism-based; design: dose 20 mg/kg, route intravenous; settings: in vivo
# [28] = Volume of distribution at steady state in wild-type FVB/N mouse at 20 mg/kg, iv by LC-MS/MS analysis; format: ADME, organism-based; design: dose 20 mg/kg, route intravenous; settings: in vivo, read-out: Vdss; outline: as §3
# [29] = Tmax in wild-type FVB/N mouse at 2 mg/kg, ip by LC-MS/MS analysis; format: ADME, organism-based; design: dose 2 mg/kg, route intraperitoneal; settings: in vivo; outline: as §1
# [30] = Tmax in wild-type FVB/N mouse at 10 mg/kg, ip by LC-MS/MS analysis; format: ADME, organism-based; design: dose 10 mg/kg, route intraperitoneal; settings: in vivo; outline: as §1
# Serum [31] = assay: Drug recovery in wild-type FVB/N mouse serum by LC-MS/MS analysis; format: ADME, cell-free
# Mus musculus [32] = assay: Dose normalized AUC (0 to infinity) in wild-type FVB/N mouse at 10 mg/kg, iv by LC-MS/MS analysis; format: ADME, organism-based; design: dose 10 mg/kg, route intravenous; settings: in vivo
# [33] = Volume of distribution at steady state in wild-type FVB/N mouse at 10 mg/kg, iv by LC-MS/MS analysis; format: ADME, organism-based; design: dose 10 mg/kg, route intravenous; settings: in vivo, read-out: Vdss; outline: as §3
# [34] = Clearance in CYP2D6-humanized transgenic FVB/N mouse at 20 mg/kg, iv by LC-MS/MS analysis; format: ADME, organism-based; design: dose 20 mg/kg, route intravenous; settings: in vivo
# [35] = Cmax in CYP2D6-humanized transgenic FVB/N mouse at 10 mg/kg, ip by LC-MS/MS analysis; format: ADME, organism-based; design: dose 10 mg/kg, route intraperitoneal; settings: in vivo
compound,measurement,setting,value
COc1ccc2[nH]cc(CCN(C)C)c2c1.O=C(O)C(=O)O,Tmax,[1],5 min
same,concentration,Serum [2],4.1 nM
same,AUC,Mus musculus [3],20.9 µmol·min/L
same,Tmax,[4],5 min
same,AUC,Mus musculus [5],225 µmol·min/L
same,AUC,Mus musculus [6],920 µmol·min/L
same,Stability,Brain [7],> 1 yr
same,LD50,[8],48 mg/kg
same,bioavailability,[9],71%
same,AUC,Mus musculus [10],47.6 µmol·min/L
same,bioavailability,[11],61%
same,half-life,[12],12 min
same,bioavailability,[13],47.3%
same,Stability,Brain [14],> 1 yr
same,Kp,[15],3.2
same,AUC/dose,Mus musculus [16],5.19 kg·min/L
same,Vd,[17],2.27 L/kg
same,Drug recovery,Serum [18],62%
same,AUC/dose,Mus musculus [19],2.71 kg·min/L
same,AUC/dose,Mus musculus [20],10 kg·min/L
same,half-life,[21],9.2 min
same,Tmax,[22],5 min
same,Cmax,[23],1310 nM
same,Tmax,[24],3 min
same,AUC,Mus musculus [25],49.1 µmol·min/L
same,Cmax,[26],1010 nM
same,half-life,[27],12 min
same,Vd,[28],1.84 L/kg
same,Tmax,[29],3 min
same,Tmax,[30],5 min
same,Drug recovery,Serum [31],62%
same,AUC/dose,Mus musculus [32],10.6 kg·min/L
same,Vd,[33],2.08 L/kg
same,clearance,[34],110 mL/min/kg
same,Cmax,[35],8930 nM

# From ChEMBL document CHEMBL3525944, “Nonlinear pharmacokinetics of 5-methoxy-N,N-dimethyltryptamine in mice” (Drug Metab Dispos, 2011)
